High-throughput results as filed in PubChem BioAssay.
Shown are actives, neighbours in structure and some others; about 3% of the full set was active somewhere.
NR3A LBD binder: NR3A (human) ligand-binding domain modulation; AID 1259313; NR3A LBD differential scanning fluorimetry, Tm shift; 0% = protein alone, 100% = glycine-bound protein; Tm shift relative to glycine control, % at 25 µM; 2.5% of 340,000 active;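 active means melting temperature shift of at least 10% of the positive control shift, at one fixed dose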
Hep lipid drop: modulators of hepatic lipid droplet formation; AML12 mouse hepatocytes, oleate lipid droplets, BODIPY imaging; 0.4% of 240,000 active; AID 1656; inhibition, % at 6.5 µM;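 active means lipid droplet intensity inhibited by at least 50%, with more than 500 cells counted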
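Assay system: AML12 hepatocytes (mouse); Probe or stimulus: oleic acid at 100 µM to induce lipid droplet formation; Dosing: compound at 6.5 µM only; Schedule: compound with oleate, overnight; Detection: fluorescence imaging, 20x objective, two fields per well; Measure: % inhibition of lipid droplet signal.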
aDG glyco up: increases alpha dystroglycan glycosylation. Pro5-aDG cells, alpha-DG glycosylation AlphaScreen (IIH6); 0% Pro5, 100% B10-LARGE cell signal. activation, % at 10 µM. 0.22% of 360,000 active;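 active means activation of at least 8% versus controls, or a plate z-score of at least 8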;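 further: Pro5 are CHO cells carrying HIG-tagged alpha-DG that lacks glycosylation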
GASC-1 inh: inhibitors of human GASC-1 (JMJD2C) demethylase; inhibition, % at 2.35 µM; GST-JMJD2C(1-420) H3K9me3 demethylation, DELFIA europium; 0.069% of 330,000 active; AID 2099;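 active means more than half of a compound's replicate wells show inhibition beyond 50%, single wells judged on their own value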;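 further: signal counts dimethyl H3K9 product captured on neutravidin plate; 0% = median of DMSO wells and 100% = 0.3 times that DMSO median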
GC-B act: GC-B (human) receptor activation | P20594 | HEK293-GC-B cells, CNP EC30, cGMP TR-FRET; 0% at EC30 CNP, 100% saturating CNP | activation, % at 10 µM | 0.11% of 370,000 active;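 active means activation at 10 µM reaching about 35% in either raw or pattern-adjusted values, limit read from the data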
GC-A act: GC-A (human) enzyme activation; P16066; HEK293 GC-A cells, cGMP TR-FRET, EC30 ANP; 0% at EC30 ANP, 100% saturating ANP; activation, % at 10 µM; 0.14% of 370,000 active; AID 1671463; in the data active means activation above about 40%
* marks the source's active call; other numbers are inactive results; i = inactive; . = no result shown.

SMILES	NR3A LBD binder	Hep lipid drop	aDG glyco up	GASC-1 inh	GC-B act	GC-A act
O=C(Cn1nnc(-c2ccc(F)cc2)n1)OCC(=O)c1ccccc1	-5.7	4.7	0.2	-0.9	-2.8	48.8*
O=C(NCC1COc2ccccc2O1)c1ccc(NC(=O)c2c(Cl)cccc2Cl)cc1 (stereo not drawn)	.	.	.	.	1.1	1.9
CCCCC(CC)Cn1c(N)c(C#N)c2nc3ccccc3nc21 (stereo not drawn)	10.9*	-5.2	1.5	-1.9	-3.7	-8.7
CCO[C@H]1OC(C(=O)O)=C[C@@H](c2cn(C(C)=O)c3ccccc23)[C@@H]1CCCO	12.9*	.	0.0	46.8	-1.3	-0.4
O=C1NC(=S)SC1=Cc1ccccc1Br	-1.9	.	0.0	.	0.8	-0.6
COc1cc2c(cc1NC(=O)c1cncc(Br)c1)oc1ccccc12	23.8*	2.1	-0.1	.	-5.1	-2.4
Cc1ccc([C@@H]2[C@@H]3C(=O)N(c4ccccc4)C(=O)[C@@H]3[C@]3(C)C(=O)N(Cc4ccccn4)CC(=O)N23)o1	-1.4	6.3	-0.1	-6.6	1.0	4.1
Cc1ccccc1CN1CCCCC(NC(=O)Nc2ccccc2-c2ccccc2)C1=O (stereo not drawn)	.	.	.	.	-5.0	-1.2
COc1cccc(CNC(=O)c2ccccc2NC(=O)C2=C(C)OCCS2)c1OC	112.0*	-0.4	0.0	-4.1	2.1	-1.9
Cc1[nH]n(-c2ncc(-c3ccc(Cl)cc3)s2)c(=O)c1C(c1ccc(Cl)cc1)C(C#N)C#N (stereo not drawn)	17.1*	0.5	-0.3	4.4	.	.
Cc1ccc(F)c(CNC(=O)C2CCC(=O)N(Cc3ccccn3)C2)c1F (stereo not drawn)	-0.7	-46.8	0.1	10.9	5.8	0.1
O=C(C=Cc1cccc(O)c1)c1ccccc1O	0.6	.	0.3	.	-0.2	-0.4
O=C(O)CCC(=O)OC1CC2CCC1C2 (stereo not drawn)	-0.3	.	0.1	7.0	-4.4	1.1
CN(Cc1ccccc1)C(=O)c1ncn2c1c(=O)[nH]c1cccnc12	.	.	-0.2	.	4.9	-4.4
CCOc1ccc(S(=O)(=O)N2c3ccccc3CC2C)cc1 (stereo not drawn)	14.4*	-166.5	-0.3	23.9	-6.1	-8.2
CCCCOc1ccc(-c2ncc(Cl)cn2)cc1	3.7	8.1	0.1	-14.3	3.2	-1.6
O=C(NC1CCCCN(Cc2ccc(Cl)cc2)C1=O)c1cccc([N+](=O)[O-])c1 (stereo not drawn)	.	.	.	.	-6.3	3.0
C=CCn1c(CCNC(=O)c2cccs2)nnc1SCC(=O)c1ccc(Cl)cc1	-12.7	4.7	0.2	12.1	-7.4	-1.7
Cn1c2ccccc2c2cc(/C=N/NC(=O)c3ccc(O)cc3O)ccc21	30.2*	4.2	0.0	-9.8	.	.
COc1ccc(/C=N/NC(=O)c2ccc(O)cc2O)cc1CSc1ccccn1	20.5*	18.2	-0.1	-3.7	-1.3	-6.7
Cc1ccc(O)c(NC(=O)CSc2n[nH]c(-c3ccccc3)n2)c1	33.9*	6.6	0.9	-6.0	-9.4	1.6
CCOc1ccc(CCNC(=O)CCc2nc(-c3ccc(C)cc3)no2)cc1OCC	-2.8	.	-0.1	-6.3	0.7	-1.3
Cc1ccc(C(=O)NCC(=O)OCc2csc(-c3ccccc3)n2)cc1	0.2	16.3	0.1	-4.5	-3.3	0.6
Cc1cc(Nc2ccc(F)c(F)c2)nc(-c2ccccc2O)n1	22.5*	-0.5	0.2	13.3	-16.4	7.3
CCOCCCNC(=O)CSc1nnc(-c2ccc(S(=O)(=O)N3CCCC3)cc2)n1C	2.8	16.7	0.1	-0.1	-1.6	-8.1
SMILES	NR3A LBD binder	Hep lipid drop	aDG glyco up	GASC-1 inh	GC-B act	GC-A act
O=C(COC(=O)CCSc1ccc(Cl)cc1)NCCc1ccccc1	16.1*	-22.9	-0.1	-0.9	-2.4	1.3
COc1ccc2cc3cc(C(=O)Nc4ccc5c(c4)OCCO5)oc3nc2c1	26.3*	.	0.8	9.3	-8.3	8.7
CN(C)S(=O)(=O)N1CCC(Oc2ccc(C(=O)NCCc3cscn3)cc2)CC1	12.6*	13.0	0.6	0.4	3.9	-3.2
CN(C(=O)c1cccc(NC(=O)Cc2ccc(NC(=O)C3CCCN(S(=O)(=O)c4cccc([N+](=O)[O-])c4)C3)cc2)c1)C1CCC1 (stereo not drawn)	11.4*	.	-0.1	.	3.6	-2.1
Cc1ccc(S(=O)(=O)c2c(N)n(/N=C/c3ccco3)c3nc4ccccc4nc23)cc1	5.9	.	0.1	-2.9	3.5	5.1
COc1cccc(/C=N/NC(=O)c2[nH]nc3c2CCc2ccccc2-3)c1	25.7*	-14.2	-0.1	4.3	14.3	15.3
O=C(NN1C(=O)/C(=C/c2cccc(O)c2)SC1=S)c1ccccc1O	22.8*	-7.5	0.1	-0.5	2.5	2.4
CCOC(=O)[C@]12CCCCC/C=C\1N(Cc1ccc(OC)cc1)C(=O)[C@H]2CC(=O)NCCC(C)C	.	.	.	.	-6.1	-4.8
CCCCC1Cc2[nH]c(=S)[nH]c(=O)c2C(c2cccc3ccccc23)O1 (stereo not drawn)	.	.	0.1	.	-5.7	-6.8
CCc1ccccc1NC(=O)NC1CC2CCC(C1)N2Cc1cccs1 (stereo not drawn)	-2.5	.	0.3	0.4	0.3	-2.3
Cc1cc(C(=O)N/N=C/c2ccc(-c3ccc([N+](=O)[O-])cc3C)o2)n[nH]1	2.8	3.6	0.2	-1.2	-1.1	5.4
O=C(NCCS(=O)(=O)N1CCN(c2ccc(F)cc2)CC1)c1ccco1	22.2*	.	-0.2	-15.6	2.0	0.6
COC(=O)c1ccccc1CSc1nsc(/C=C/N(C)C)c1C#N	16.0*	-1.3	-0.2	-11.6	.	.
CCOc1ccc2nc(SCC(=O)c3ccc(O)cc3O)sc2c1	16.5*	.	-0.1	-5.5	2.8	3.0
COc1cc(NS(=O)(=O)c2ccc(Nc3nc(-c4cccc([N+](=O)[O-])c4)cs3)cc2)nc(OC)n1	28.9*	1.5	-0.4	-4.2	3.6	1.5
Cc1nn2c(N3CCN(C)CC3)cc(C(C)(C)C)nc2c1-c1ccccc1	-0.7	15.7	0.3	3.0	-19.1	-0.6
COc1ccc(NS(=O)(=O)c2cc([N+](=O)[O-])ccc2N/N=C\c2c(C)[nH]c3ccccc23)cc1	28.3*	13.9	0.1	-12.3	-5.9	-2.5
CC(C)c1c(C(=O)N/N=C/C=C/c2ccccc2)nnn1-c1nonc1N	17.3*	-1.0	-0.1	0.4	3.1	-7.2
O=C(Cn1nc(-c2cccc(Cl)c2)ccc1=O)Nc1cccnc1	0.0	.	-0.1	-3.6	-7.7	-2.1
O=C(NCc1c(F)cccc1F)C1CCCN(c2ncccn2)C1 (stereo not drawn)	.	.	.	.	2.0	-0.4
COc1cccc(/C=N/n2c(N)c(S(=O)(=O)c3cccs3)c3nc4ccccc4nc32)c1	1.1	.	-0.2	-1.0	2.8	-2.1
O=C(NC(=S)NC1CCCCC1)c1ccc(F)cc1	4.3	-3.9	0.4	-4.0	-3.7	4.1
